Assay results taken from ChEMBL document CHEMBL1122808, “Substituent effects on reactivity and spectral parameters of cephalosporins” (J Med Chem, 1984).
Where “and” joins values, the source holds several entries; their conditions need not be identical. Equal entries are not always repeated.

Experiments:
[1] = Hydrolysis rate constant at pH 9.6; format: ADME; conditions: buffer
How it was run: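 Alkaline hydrolysis was followed by UV spectrophotometry on aqueous cephalosporin solutions at 6 × 10^-4 M and 35.0 ± 0.1 °C, with pH held at 9.60 ± 0.02 by borate buffer.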

[2] = Hydrolysis rate constant at pH 10; format: ADME; conditions: buffer

CCN(CC)C(=S)SCC1=C(C(=O)O)N2C(=O)C(NC(=O)Cc3cccs3)C2SC1 (configuration not stated)
k [1]: 0.067 h⁻¹

Cc1nc(CC(=O)NC2C(=O)N3C(C(=O)O)=C(CSc4nnc(C)o4)CSC23)no1 (configuration not stated)
k [1]: 0.105 h⁻¹

O=C(Cc1cccs1)NC1C(=O)N2C(C(=O)O)=C(CSc3c[nH]nn3)CSC12 (configuration not stated)
k [1]: 0.028 h⁻¹

O=C(Cc1cccs1)NC1C(=O)N2C(C(=O)O)=C(CSC3=CCC=CC3)CSC12 (configuration not stated)
k [1]: 0.019 h⁻¹

O=C(Cc1cccs1)NC1C(=O)N2C(C(=O)O)=C(CSc3nc4ccccc4s3)CSC12 (configuration not stated)
k [1]: 0.095 h⁻¹

Cc1nc(CC(=O)NC2C(=O)N3C(C(=O)O)=C(CSc4c[nH]nn4)CSC23)no1 (configuration not stated)
k [1]: 0.026 h⁻¹

Cn1nnnc1SCC1=C(C(=O)O)N2C(=O)C(NC(=O)C(Br)c3cccs3)C2SC1 (configuration not stated)
k [1]: 0.21 h⁻¹

CSCC1=C(C(=O)O)N2C(=O)C(NC(=O)Cc3cccs3)C2SC1 (configuration not stated)
k [2]: 0.079 h⁻¹

Cc1nc(CC(=O)NC2C(=O)N3C(C(=O)O)=C(CSc4nnc(C)s4)CSC23)no1 (configuration not stated)
k [1]: 0.104 h⁻¹

O=C(COc1ccccc1)NC1C(=O)N2C(C(=O)O)=C(CO)CSC12 (configuration not stated)
k [2]: 0.084 h⁻¹

CC1=C(C(=O)O)N2C(=O)C(NC(=O)Cc3noc(C)n3)C2SC1 (configuration not stated)
k [1]: 0.021 h⁻¹

CC1=C(C(=O)O)N2C(=O)C(NC(=O)Cc3cccs3)C2SC1 (configuration not stated)
k [2]: 0.038 h⁻¹

CC1=C(C(=O)O)N2C(=O)C(N)C2SC1 (configuration not stated)
k [2]: 0.0097 h⁻¹

CC(=O)OCC1=C(C(=O)O)N2C(=O)C(NC(=O)NCc3cccs3)C2SC1 (configuration not stated)
k [1]: > 3 h⁻¹

CC(=O)OCC1=C(C(=O)O)N2C(=O)C(NC(=O)CSc3ccncc3)C2SC1 (configuration not stated)
k [1]: 0.157 h⁻¹

CC(=O)OCC1=C(C(=O)O)N2C(=O)C(NC(=O)COc3ccccc3)C2SC1 (configuration not stated)
k [2]: 0.378 h⁻¹

CC(=O)OCC1=C(C(=O)O)N2C(=O)C(NC(=O)Cc3cccs3)C2SC1 (configuration not stated)
k [2]: 0.349 h⁻¹ and 0.3 h⁻¹ | k [1]: 0.147 h⁻¹

CC(C(=O)NC1C(=O)N2C(C(=O)O)=C(CSc3nnnn3C)CSC12)c1cccs1 (configuration not stated)
k [1]: 0.112 h⁻¹

Cn1nnnc1SCC1=C(C(=O)O)N2C(=O)C(NC(=O)Cc3cccs3)C2SC1 (configuration not stated)
k [1]: 0.126 h⁻¹

CC1=C(C(=O)O)N2C(=O)C(NC(=O)C(N)C3=CCC=CC3)C2SC1 (configuration not stated)
k [2]: 0.067 h⁻¹ | k [1]: 0.056 h⁻¹

CC1=C(C(=O)O)N2C(=O)C(NC(=O)COc3ccccc3)C2SC1 (configuration not stated)
k [2]: 0.049 h⁻¹

Cc1nnc(SCC2=C(C(=O)O)N3C(=O)C(NC(=O)Cc4cccs4)C3SC2)s1 (configuration not stated)
k [1]: 0.12 h⁻¹

O=C(COc1ccccc1)NC1C(=O)N2C(C(=O)[O-])=C(C[n+]3ccccc3)CSC12 (configuration not stated)
k [2]: 0.857 h⁻¹

O=C(Cc1cccs1)NC1C(=O)N2C(C(=O)[O-])=C(C[n+]3ccccc3)CSC12 (configuration not stated)
k [2]: 0.675 h⁻¹ and 1.08 h⁻¹ | k [1]: 0.53 h⁻¹

CC(=O)OCC1=C(C(=O)O)N2C(=O)[C@@H](N)[C@H]2SC1
k [1]: 0.037 h⁻¹

Cn1nnnc1SCC1=C(C(=O)O)N2C(=O)C(NC(=O)C(C(=O)[O-])c3cccs3)C2SC1.[Na+] (configuration not stated)
k [1]: 0.122 h⁻¹

CC(=O)OCC1=C(C(=O)O)N2C(=O)C(NC(=O)Cc3ccccc3)C2SC1 (configuration not stated)
k [2]: 0.36 h⁻¹

CC1=C(C(=O)O)N2C(=O)C(NC(=O)Cc3ccccc3)C2SC1 (configuration not stated)
k [2]: 0.033 h⁻¹ | k [1]: 0.017 h⁻¹

NC(=O)c1ccc[n+](CC2=C(C(=O)[O-])N3C(=O)C(NC(=O)Cc4cccs4)C3SC2)c1 (configuration not stated)
k [1]: 0.57 h⁻¹

Cc1nnc(SCC2=C(C(=O)O)N3C(=O)[C@@H](NC(=O)Cn4cnnn4)[C@H]3SC2)s1 [CEFAZOLIN]
k [2]: 0.217 h⁻¹ | k [1]: 0.107 h⁻¹

CC1=C(C(=O)O)N2C(=O)[C@@H](NC(=O)[C@H](N)c3ccccc3)[C@H]2SC1 [CEPHALEXIN ANHYDROUS]
k [2]: 0.145 h⁻¹ | k [1]: 0.058 h⁻¹
